Legend:
[1] = Inhibition of Mycobacterium tuberculosis InhA assessed as residual enzyme activity by measuring NADH oxidation at 100 uM incubated for 10 mins by spectrophotometry
[2] = Inhibition of Mycobacterium tuberculosis InhA assessed as effect on NADH oxidation incubated for 10 mins by spectrophotometry
[3] = Mixed type inhibition of Mycobacterium tuberculosis InhA assessed as effect on NADH oxidation incubated for 10 mins by spectrophotometry
How it was run: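 Inhibition type and Ki were taken from the continuous spectrophotometric InhA assay. DD-CoA was the substrate, and its Km was determined alongside.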

For `COc1ccc(-c2[nH]c3ccccc3c2CCC(=O)Nc2ncccc2C)cc1`, the Activity [1] was greater than 50% and the IC50 [2] was 14 µM.
With `Cc1c(CN(C)C(=O)/C=C/c2cnc3c(c2)CCC(=O)N3)c2ccccc2n1C` the Activity [1] was greater than 50%.
With `Oc1cc(Cl)ccc1Oc1ccc(Cl)cc1Cl` the Activity [1] was greater than 50%.
`Cc1cc2ncn(Cc3ccc(Cl)c(Cl)c3)c2cc1C` showed a Ki [3] of 4 µM, an Activity [1] greater than 50% and an IC50 [2] of 10 µM.

— ChEMBL document CHEMBL4715801, “Discovery of Mycobacterium tuberculosis InhA Inhibitors by Binding Sites Comparison and Ligands Prediction” (J Med Chem, 2016)
